According to ChEMBL document CHEMBL1287656, “New octahydroquinazoline derivatives: synthesis and hypotensive activity” (Eur J Med Chem, 2010):
Calls of active or inactive are those of the source. The rule behind the calls is not given here.

Key:
Rattus norvegicus [1] = assay: Hypotensive activity in anaesthetized albino rat assessed as reduction of adrenaline-induced increase in systolic arterial blood pressure at […], iv administered 30 mins before adrenaline challenge measured after 30 mins relative to control; type: functional; set-up: scale not given: the % may be the effect or the level left
Outline: (§1)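 Anaesthetised male albino rats (urethane 1.75–2.0 g/Kg i.p.; n=6 per group). Adrenaline (3/Kg i.v.) pressor response was recorded alone, 30 min before i.p. injection of the test agent (5 mg/Kg in tween 80/water). The adrenaline challenge was repeated 30 min and 1 h after dosing. Systolic and diastolic pressure were recorded via a cannulated artery and transducer.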

Rattus norvegicus [2] = assay: Hypotensive activity in anaesthetized albino rat assessed as change in diastolic arterial blood pressure at 5 mg/kg, ip after 30 mins relative to control; settings: route intraperitoneal
Rattus norvegicus [3] = assay: Toxicity in anaesthetized albino rat assessed as change in heart rate at 5 mg/kg, ip after 5 mins relative to control; type: organism-based; set-up: dose 5 mg/kg, route intraperitoneal; settings: in vivo
Outline: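 Urethane-anaesthetised (1.75–2.0 g/Kg i.p.) male albino rats, 6 per group, received 5 mg/Kg i.p. in tween 80/distilled water (1:3); solvent-treated controls. Heart rate was taken from a lead II ECG at 5 min after injection (also 15, 30, 60 min). Analysed by ANOVA or unpaired t test.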

Rattus norvegicus [4] = assay: Hypotensive activity in anaesthetized albino rat assessed as reduction of adrenaline-induced increase in systolic arterial blood pressure at 3 ug/kg, iv administered 30 mins before adrenaline challenge measured after 1 hr relative to control; type: functional; set-up: scale not given: the % may be the effect or the level left; outline: as §1
Rattus norvegicus [5] = assay: Hypotensive activity in anaesthetized albino rat assessed as reduction of adrenaline-induced increase in diastolic arterial blood pressure at 3 ug/kg, iv administered 30 mins before adrenaline challenge measured after 1 hr relative to control; type: functional; set-up: scale not given: the % may be the effect or the level left; outline: as §1
Rattus norvegicus [6] = assay: Hypotensive activity in anaesthetized albino rat assessed as change in systolic arterial blood pressure at 5 mg/kg, ip after 5 mins relative to control; type: functional; settings: route intraperitoneal
Outline: (§2)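 Male adult albino rats (groups of 6) anaesthetised with urethane 1.75–2.0 g/Kg i.p. Test agent given i.p. at 5 mg/Kg, dissolved in tween 80 and diluted 1:3 with distilled water. A solvent-treated group served as control. Arterial pressure was recorded via a cannula and pressure transducer on a chart oscillograph at 5, 15, 30 and 60 min. Statistics by one-way ANOVA or unpaired t test.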

Rattus norvegicus [7] = assay: Toxicity in anaesthetized albino rat assessed as change in heart rate at 60 mg/kg, ip after 5 mins relative to control; type: organism-based; set-up: dose 60 mg/kg, route intraperitoneal; settings: in vivo
Rattus norvegicus [8] = assay: Hypotensive activity in anaesthetized albino rat assessed as change in systolic arterial blood pressure at 5 mg/kg, ip after 15 mins relative to control; settings: route intraperitoneal
Rattus norvegicus [9] = assay: Toxicity in anaesthetized albino rat assessed as change in heart rate at 15 mg/kg, ip after 5 mins relative to control; type: organism-based; set-up: dose 15 mg/kg, route intraperitoneal; settings: in vivo
Rattus norvegicus [10] = assay: Hypotensive activity in anaesthetized albino rat assessed as change in systolic arterial blood pressure at 5 mg/kg, ip after 60 mins relative to control; settings: route intraperitoneal
Rattus norvegicus [11] = assay: Hypotensive activity in anaesthetized albino rat assessed as reduction of adrenaline-induced increase in diastolic arterial blood pressure at 3 ug/kg, iv administered 30 mins before adrenaline challenge measured after 30 mins relative to control; type: functional; set-up: scale not given: the % may be the effect or the level left; outline: as §1
Rattus norvegicus [12] = assay: Hypotensive activity in anaesthetized albino rat assessed as change in diastolic arterial blood pressure at 60 mg/kg, ip after 5 mins relative to control; type: functional; settings: route intraperitoneal
Rattus norvegicus [13] = assay: Toxicity in anaesthetized albino rat assessed as change in heart rate at 30 mg/kg, ip after 5 mins relative to control; type: organism-based; set-up: dose 30 mg/kg, route intraperitoneal; settings: in vivo
Rattus norvegicus [14] = assay: Hypotensive activity in anaesthetized albino rat assessed as change in diastolic arterial blood pressure at 5 mg/kg, ip after 5 mins relative to control; type: functional; settings: route intraperitoneal; outline: as §2
Rattus norvegicus [15] = assay: Hypotensive activity in anaesthetized albino rat assessed as change in diastolic arterial blood pressure at 5 mg/kg, ip after 15 mins relative to control; settings: route intraperitoneal
Rattus norvegicus [16] = assay: Hypotensive activity in anaesthetized albino rat assessed as change in diastolic arterial blood pressure at 5 mg/kg, ip; settings: TDE = time-dependent effect
Rattus norvegicus [17] = assay: Hypotensive activity in anaesthetized albino rat assessed as change in systolic arterial blood pressure at 15 mg/kg, ip; type: functional, organism-based; set-up: dose 15 mg/kg; settings: TDE = time-dependent effect
Rattus norvegicus [18] = assay: Hypotensive activity in anaesthetized albino rat assessed as change in diastolic arterial blood pressure at 5 mg/kg, ip up to 60 mins; type: functional, organism-based; set-up: dose 5 mg/kg; outline: as §2
Rattus norvegicus [19] = assay: Hypotensive activity in anaesthetized albino rat assessed as change in systolic arterial blood pressure at 5 mg/kg, ip up to 60 mins; type: functional, organism-based; set-up: dose 5 mg/kg; outline: as §2

| SMILES | Activity (Rattus norvegicus [1]) | Activity (Rattus norvegicus [2]) | Activity (Rattus norvegicus [3]) | Activity (Rattus norvegicus [4]) | Activity (Rattus norvegicus [5]) | Activity (Rattus norvegicus [6]) | Activity (Rattus norvegicus [7]) | Activity (Rattus norvegicus [8]) | Activity (Rattus norvegicus [9]) | Activity (Rattus norvegicus [10]) | Activity (Rattus norvegicus [11]) | Activity (Rattus norvegicus [12]) | Activity (Rattus norvegicus [13]) | Activity (Rattus norvegicus [14]) | Activity (Rattus norvegicus [15]) | Activity (Rattus norvegicus [18]) | Activity (Rattus norvegicus [19]) | also measured |
| --- | --- | --- | --- | --- | --- | --- | --- | --- | --- | --- | --- | --- | --- | --- | --- | --- | --- | --- |
| COc1cc2nc(N3CCN(C(=O)c4ccco4)CC3)nc(N)c2cc1OC [PRAZOSIN] | -11% | -27.7% | 30% | 0% | 0% | -20.8% | -5.1% | -29.2% | 26% | -33.3% | -8% | -38.8% | 16% | -22.22% | -22.22% |  |  |  |
| Cc1ccc(N2CC3=C(CC(C)(C)CC3=O)N(c3ccc(Cl)cc3)C2)cc1 | -11% | -6.25% | 0% | 0% | 0% | 0% | 0% | 0% | 0% | -6% | -8% | -18.7% | 0% | 0% | 0% |  |  | Activity (Rattus norvegicus [16]): tde; Activity (Rattus norvegicus [17]): tde |
| CC1(C)CC(=O)C2=C(C1)N(c1ccc(Cl)cc1)CN(c1ccc(OCC(=O)N/N=C/c3ccccc3Cl)cc1)C2 |  |  |  |  |  |  |  |  |  |  |  |  |  |  |  | inactive | inactive |  |
| CC1(C)CC(=O)C2=C(C1)N(c1ccc(Cl)cc1)CN(c1ccc(OCC(=O)N/N=C/c3ccc(Cl)cc3)cc1)C2 |  |  |  |  |  |  |  |  |  |  |  |  |  |  |  | inactive | inactive |  |
| CC1(C)CC(=O)C2=C(C1)N(c1ccc(Cl)cc1)CN(c1ccc(OCC(=O)NN)cc1)C2 |  |  |  |  |  |  |  |  |  |  |  |  |  |  |  | inactive | inactive |  |
| CC1(C)CC(=O)C2=C(C1)N(c1ccc(Cl)cc1)CN(c1ccc(OCC(=O)N/N=C/c3ccc(Cl)cc3Cl)cc1)C2 |  |  |  |  |  |  |  |  |  |  |  |  |  |  |  | inactive | inactive |  |
| CC1(C)CC(=O)C2=C(C1)N(c1ccc(Cl)cc1)CN(c1ccc(O)cc1)C2 | 17% | 0% | 0% | 17% | 16% | 0% |  | 0% | 0% | -3% | 10% | -5% | 0% | 0% | 0% |  |  |  |
| CC1(C)CC(=O)C2=C(C1)N(c1ccc(Cl)cc1)CN(c1ccc(OCC(=O)N/N=C/c3ccc(Br)cc3)cc1)C2 |  |  |  |  |  |  |  |  |  |  |  |  |  |  |  | inactive | inactive |  |
| CC1(C)CC(=O)C2=C(C1)N(c1ccc(Cl)cc1)CN(c1ccc(F)cc1)C2 |  |  |  |  |  |  |  |  |  |  |  |  |  |  |  | inactive | inactive |  |
| CC1(C)CC(=O)C2=C(C1)N(c1ccc(Cl)cc1)CN(c1ccc(OCC(=O)N/N=C/c3ccccc3)cc1)C2 | -7% | -15% | 0% | -7% | -7% | -19% | 0% | -13% | -4% | -13% | -6% | -20% | 0% | -10% | -10% |  |  |  |
| CC1(C)CC(=O)C2=C(C1)N(c1ccc(Cl)cc1)CN(c1ccccc1F)C2 |  |  |  |  |  |  |  |  |  |  |  |  |  |  |  | inactive | inactive |  |
| CC1(C)CC(=O)C2=C(C1)N(c1ccc(Cl)cc1)CN(c1ccc(OCC(=O)N/N=C/c3cccc([N+](=O)[O-])c3)cc1)C2 |  |  |  |  |  |  |  |  |  |  |  |  |  |  |  | inactive | inactive |  |
| CC1(C)CC(=O)C2=C(C1)N(c1ccc(Cl)cc1)CN(c1ccc(Br)cc1)C2 |  |  |  |  |  |  |  |  |  |  |  |  |  |  |  | inactive | inactive |  |
| COc1ccc(/C=N/NC(=O)COc2ccc(N3CC4=C(CC(C)(C)CC4=O)N(c4ccc(Cl)cc4)C3)cc2)cc1 |  |  |  |  |  |  |  |  |  |  |  |  |  |  |  | inactive | inactive |  |
| CC1(C)CC(=O)C2=C(C1)N(c1ccc(Cl)cc1)CN(c1ccc(Cl)cc1)C2 |  | 28% | 0% |  |  | 17.8% | 6% | 23% | 0% | 32.4% |  | 28% | 6% | 18.2% | 25% |  |  | Activity (Rattus norvegicus [16]): tde; Activity (Rattus norvegicus [17]): tde |
| CCOC(=O)COc1ccc(N2CC3=C(CC(C)(C)CC3=O)N(c3ccc(Cl)cc3)C2)cc1 |  |  |  |  |  |  |  |  |  |  |  |  |  |  |  | inactive | inactive |  |
| Cc1ccc(/C=N/NC(=O)COc2ccc(N3CC4=C(CC(C)(C)CC4=O)N(c4ccc(Cl)cc4)C3)cc2)cc1 | -11% | -29.16% | -2% | -22% | -28.5% | -17.8% | -6.3% | -21.4% | -5% | -39.3% | -19% | -37.5% | -6.3% | -25% | -25% |  |  |  |
| COc1cccc(/C=N/NC(=O)COc2ccc(N3CC4=C(CC(C)(C)CC4=O)N(c4ccc(Cl)cc4)C3)cc2)c1 |  |  |  |  |  |  |  |  |  |  |  |  |  |  |  | inactive | inactive |  |
| CC1(C)CC(=O)C2=C(C1)N(c1ccc(Cl)cc1)CN(c1ccc(OCC(=O)N/N=C/c3ccc([N+](=O)[O-])cc3)cc1)C2 | -10% | -31.25% | 0% | -5% | -9% | -13% | -6.2% | -17% | -2.1% | -26.5% | -9% | -31.25% | -2.1% | -12.5% | -25% |  |  |  |
| CC1(C)CC(=O)C2=C(C1)N(c1ccc(Cl)cc1)CN(c1ccc(OCC(=O)N/N=C/c3cccc(Br)c3)cc1)C2 |  |  |  |  |  |  |  |  |  |  |  |  |  |  |  | inactive | inactive |  |
